From ChEMBL document CHEMBL3046625, “Herbicidal and Fungicidal Activities of Lactones in Kava (Piper methysticum)” (2006) come the findings set out here.

Common to all, as to type: functional
In assay [1] the test system is Lactuca sativa. The experiment in a line: Herbicidal activity against Lactuca sativa cv. Great Lakes 366 (lettuce) assessed as inhibition of shoot length at 1 ppm relative to untreated control. Summed up:
(§1)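 Pure reference kava lactones diluted to 1 and 10 ppm. Seeds were sterilized in 1% sodium hypochlorite for 30 min and rinsed in distilled water; germination >80%. Five replicates were incubated at 25 °C, 4000 lx, 8/16 h day/night, 75% humidity. Distilled-water controls. After 7 days, germinated seeds were counted and shoot and root lengths measured.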

In assay [2] the test system is Colletotrichum gloeosporioides. The experiment in a line: Antifungal activity against Colletotrichum gloeosporioides assessed as growth inhibition at 50 ppm after 4 days relative to untreated control. The following applies: 96 h, read-out: GI. In outline:
(§2)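 Fungal cultures kept on potato dextrose agar (PDA) and subcultured on fresh medium for 3 days before testing. PDA plates held kava lactones dissolved in water at 10 or 50 ppm. Plates were inoculated with plugs from the actively growing fungal margin and incubated at 25 °C for 4 days. Distilled-water controls. Completely randomized design, at least three replicates, ANOVA.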

For assay [3], the system named is Echinochloa crus-galli. The experiment in a line: Herbicidal activity against Echinochloa crus-galli (barnyard grass) assessed as inhibition of germination at 1 ppm relative to untreated control. In outline: as §1
The test system of assay [4] is Lactuca sativa. The experiment in a line: Herbicidal activity against Lactuca sativa cv. Great Lakes 366 (lettuce) assessed as inhibition of root length at 1 ppm relative to untreated control. In outline:
as §1

Assay [5] relates to Fusarium oxysporum. The experiment in a line: Antifungal activity against Fusarium oxysporum assessed as growth inhibition at 50 ppm after 4 days relative to untreated control. The following applies: 96 h, read-out: GI. Summed up: as §2
For assay [6], the system named is Fusarium solani. The experiment in a line: Antifungal activity against Fusarium solani assessed as growth inhibition at 50 ppm after 4 days relative to untreated control. To be noted: 96 h, read-out: GI. In outline:
as §2

Assay [7] concerns Echinochloa crus-galli. The experiment in a line: Herbicidal activity against Echinochloa crus-galli (barnyard grass) assessed as inhibition of shoot length at 1 ppm relative to untreated control. Summed up:
as §1

In assay [8] the test system is Lactuca sativa. The experiment in a line: Herbicidal activity against Lactuca sativa cv. Great Lakes 366 (lettuce) assessed as inhibition of shoot length at 10 ppm relative to untreated control. Summed up:
as §1

Assay [9] deals with Echinochloa crus-galli. The experiment in a line: Herbicidal activity against Echinochloa crus-galli (barnyard grass) assessed as inhibition of germination at 10 ppm relative to untreated control. In outline: as §1
In assay [10] the test system is Lactuca sativa. The experiment in a line: Herbicidal activity against Lactuca sativa cv. Great Lakes 366 (lettuce) assessed as inhibition of germination at 1 ppm relative to untreated control. Summed up: as §1
Assay [11] relates to Echinochloa crus-galli. The experiment in a line: Herbicidal activity against Echinochloa crus-galli (barnyard grass) assessed as inhibition of root length at 1 ppm relative to untreated control. In outline: as §1
Assay [12] has as its system Lactuca sativa. The experiment in a line: Herbicidal activity against Lactuca sativa cv. Great Lakes 366 (lettuce) assessed as inhibition of root length at 10 ppm relative to untreated control. Summed up: as §1
Assay [13] concerns Trichoderma viride. The experiment in a line: Antifungal activity against Hypocrea rufa assessed as growth inhibition at 50 ppm after 4 days relative to untreated control. To be noted: 96 h, read-out: GI. Summed up:
as §2

Assay [14] has as its system Echinochloa crus-galli. The experiment in a line: Herbicidal activity against Echinochloa crus-galli (barnyard grass) assessed as inhibition of shoot length at 10 ppm relative to untreated control. In outline:
as §1

Assay [15] deals with Lactuca sativa. The experiment in a line: Herbicidal activity against Lactuca sativa cv. Great Lakes 366 (lettuce) assessed as inhibition of germination at 10 ppm relative to untreated control. In outline:
as §1

The subject of assay [16] is Echinochloa crus-galli. The experiment in a line: Herbicidal activity against Echinochloa crus-galli (barnyard grass) assessed as inhibition of root length at 10 ppm relative to untreated control. In outline: as §1
Assay [17] has as its system Fusarium oxysporum. The experiment in a line: Antifungal activity against Fusarium oxysporum assessed as growth inhibition at 10 ppm after 4 days relative to untreated control. The following applies: 96 h, read-out: GI. Summed up:
as §2

The subject of assay [18] is Fusarium solani. The experiment in a line: Antifungal activity against Fusarium solani assessed as growth inhibition at 10 ppm after 4 days relative to untreated control. The following applies: 96 h, read-out: GI. Summed up:
as §2

Assay [19] deals with Colletotrichum gloeosporioides. The experiment in a line: Antifungal activity against Colletotrichum gloeosporioides assessed as growth inhibition at 10 ppm after 4 days relative to untreated control. To be noted: 96 h, read-out: GI. Summed up:
as §2

In assay [20] the test system is Trichoderma viride. The experiment in a line: Antifungal activity against Hypocrea rufa assessed as growth inhibition at 10 ppm after 4 days relative to untreated control. To be noted: 96 h, read-out: GI. In outline:
as §2

Broadly, the inhibition is the relative decrease from the control value, in per cent.

In the case of `COc1ccc(/C=C/c2cc(OC)cc(=O)o2)cc1` [YANGONIN], the inhibition at 1 ppm in the assay with Lactuca sativa [1] is 63.1%; with Echinochloa crus-galli [3], 56.7%; in the assay with Lactuca sativa [4], 36.1%; in the assay with Echinochloa crus-galli [7], 53.1%; in the assay on Lactuca sativa [10], 44.4%; with Echinochloa crus-galli [11], 42.9%. The inhibition of growth at 50 ppm in [2] stood at 0%; in the assay on Fusarium oxysporum [5] it was 39.1%; in the assay on Fusarium solani [6], 41.9%; in the assay on Trichoderma viride [13], 0%. The inhibition at 10 ppm worked out at 78.6% in the assay with Lactuca sativa [8]; 56.7% in the assay on Echinochloa crus-galli [9]; 68% in the assay with Lactuca sativa [12]; 58.2% with Echinochloa crus-galli [14]; 59.2% with Lactuca sativa [15]; 43.8% in the assay on Echinochloa crus-galli [16].

With `COC1=CC(=O)O[C@@H](CCc2ccc3c(c2)OCO3)C1` [DIHYDROMETHYSTICIN], the inhibition of growth at 10 ppm with Fusarium oxysporum [17] worked out at 18.8%; with Fusarium solani [18], 40.3%; in assay [19] it was 0%; in the assay on Trichoderma viride [20] it was 0%. The inhibition of growth at 50 ppm in [2] is 27.8%; with Fusarium oxysporum [5], 31.9%; in the assay with Fusarium solani [6] it was 48.4%; with Trichoderma viride [13] it was 0%. For the same molecule, the inhibition at 1 ppm with Echinochloa crus-galli [3] is 50%; with Echinochloa crus-galli [7], 48.6%; in the assay with Echinochloa crus-galli [11], 32.1%. Also, the inhibition at 10 ppm in the assay with Lactuca sativa [8] was 76.5%; in the assay with Echinochloa crus-galli [9], 56.7%; with Lactuca sativa [12], 74.8%; with Echinochloa crus-galli [14] it was 55.6%; in the assay on Lactuca sativa [15], 89.9%; with Echinochloa crus-galli [16], 48.2%.

`COC1=CC(=O)O[C@@H](/C=C/c2ccc3c(c2)OCO3)C1` [METHYSTICIN]: the inhibition of growth at 10 ppm came out at 11.6% in the assay with Fusarium oxysporum [17], 37.1% in the assay with Fusarium solani [18], 0% in assay [19] and 0% in the assay on Trichoderma viride [20]. Moreover, the inhibition at 1 ppm stood at 71.1% in the assay with Lactuca sativa [1]; 50% in the assay with Echinochloa crus-galli [3]; 61.2% with Lactuca sativa [4]; 55% in the assay on Echinochloa crus-galli [7]; 48.1% in the assay on Lactuca sativa [10]; 75.4% with Echinochloa crus-galli [11]. For the same molecule, the inhibition of growth at 50 ppm came to 0% in assay [2], 36.2% in the assay with Fusarium oxysporum [5], 33.9% with Fusarium solani [6] and 0% in the assay on Trichoderma viride [13]. Moreover, the inhibition at 10 ppm in the assay with Lactuca sativa [8] turned out to be 73.3%; with Echinochloa crus-galli [9], 60%; with Lactuca sativa [12], 53.1%; in the assay with Echinochloa crus-galli [14], 56%; in the assay with Lactuca sativa [15], 55.6%; in the assay on Echinochloa crus-galli [16], 83.9%.

As for `COc1cc(/C=C/c2ccccc2)oc(=O)c1` [DESMETHOXYYANGONIN], the inhibition of growth at 10 ppm is 11.6% with Fusarium oxysporum [17], 27.4% in the assay on Fusarium solani [18], 0% in assay [19] and 0% in the assay on Trichoderma viride [20]. For the same molecule, the inhibition at 1 ppm with Lactuca sativa [1] was found to be 74.9%; with Echinochloa crus-galli [3], 43.3%; in the assay on Lactuca sativa [4], 50.3%; in the assay with Echinochloa crus-galli [7], 31.7%; in the assay with Lactuca sativa [10], 48.1%; in the assay with Echinochloa crus-galli [11] it was 46.4%. Moreover, the inhibition of growth at 50 ppm in assay [2] came to 22.2%; in the assay with Fusarium oxysporum [5] it was 24.6%; in the assay with Fusarium solani [6], 33.9%; in the assay on Trichoderma viride [13] it was 0%. Also, the inhibition at 10 ppm with Lactuca sativa [8] stood at 82.4%; in the assay with Echinochloa crus-galli [9], 60%; in the assay on Lactuca sativa [12] it was 63.3%; in the assay with Echinochloa crus-galli [14] it was 59.9%; with Lactuca sativa [15], 59.2%; in the assay on Echinochloa crus-galli [16] it was 51.3%.

Regarding `COC1=CC(=O)O[C@@H](/C=C/c2ccccc2)C1` [KAVAIN], the inhibition of growth at 10 ppm in the assay on Fusarium oxysporum [17] came to 0%; in the assay with Fusarium solani [18], 29%; in assay [19], 0%; in the assay with Trichoderma viride [20] it was 0%. Moreover, the inhibition at 1 ppm in the assay with Lactuca sativa [1] was 75.9%; in the assay with Echinochloa crus-galli [3], 46.7%; in the assay on Lactuca sativa [4], 59.9%; with Lactuca sativa [10], 51.9%; in the assay on Echinochloa crus-galli [11] it was 39.7%. Besides, the inhibition of growth at 50 ppm in assay [2] is 0%; in the assay with Fusarium oxysporum [5], 17.4%; in the assay with Fusarium solani [6], 29%; with Trichoderma viride [13], 0%. Also, the inhibition at 10 ppm in the assay on Lactuca sativa [8] was 86.1%; with Echinochloa crus-galli [9], 46.7%; in the assay on Lactuca sativa [12], 62.6%; with Echinochloa crus-galli [14], 47.6%; with Lactuca sativa [15], 59.2%; with Echinochloa crus-galli [16], 46.9%.

Consider `COC1=CC(=O)O[C@@H](CCc2ccccc2)C1` [DIHYDROKAWAIN], for which the inhibition of growth at 10 ppm with Fusarium oxysporum [17] was 10.1%; in the assay with Fusarium solani [18], 0%; in [19] it was 0%; in the assay with Trichoderma viride [20], 0%. In addition, the inhibition of growth at 50 ppm in assay [2] amounted to 33.3%; in the assay on Fusarium oxysporum [5], 21.7%; in the assay on Fusarium solani [6], 38.7%; with Trichoderma viride [13] it was 16.2%. Also, the inhibition at 1 ppm is 46.7% with Echinochloa crus-galli [3], 56.6% in the assay with Echinochloa crus-galli [7] and 53.1% in the assay on Echinochloa crus-galli [11]. Moreover, the inhibition at 10 ppm came to 74.3% with Lactuca sativa [8]; 50% in the assay with Echinochloa crus-galli [9]; 15.6% in the assay with Lactuca sativa [12]; 61.2% in the assay with Echinochloa crus-galli [14]; 25.9% in the assay with Lactuca sativa [15]; 58.9% in the assay with Echinochloa crus-galli [16].
